Assay results reported in ChEMBL document CHEMBL2010670, “Discovery of a clinical stage multi-kinase inhibitor sodium (E)-2-{2-methoxy-5-[(2',4',6'-trimethoxystyrylsulfonyl)methyl]phenylamino}acetate (ON 01910.Na): synthesis, structure-activity relationship, and biological activity” (J Med Chem, 2011).
Active and inactive are the calls of the source. The calls are words filed in the database; no cut-off is given here.

Key:
DU-145 [1] = test: Cell cycle arrest in human DU145 cells assessed as accumulation of cells in G2/M phase after 24 hrs by propidium iodide staining-based flow cytometric analysis; format: functional
Method in brief: (§1)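 DMEM with 10% FBS; 1.0 × 10⁶ cells/dish, treated 24 h after plating and harvested 24 h after treatment. Trypsinized cells were pooled with floating cells, PBS-washed and fixed in ice-cold 70% ethanol for ≥24 h. Cells were stained with propidium iodide plus RNase A for 30 min at 37 °C. DNA content was read by flow cytometry with cell-cycle modelling.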

DU-145 [2] = test: Cell cycle arrest in human DU145 cells assessed as accumulation of cells containing subG1 content of DNA at 0.1 to 1 uM after 24 hrs by propidium iodide staining-based flow cytometric analysis; format: functional; method in brief: as §1
DU-145 [3] = test: Induction of apoptosis in human DU145 cells assessed as PARP1 cleavage at 0.25 to 5 uM after 48 hrs by Western blot analysis; format: functional, cell-based
Method in brief: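 DU145 or HFL-1 cells plated at 3.0 × 10⁶ per […], treated 24 h later with DMSO or compound for 48 h. Frozen pellets lysed in 1% NP40/PBS with protease inhibitors. Equal protein run on 10% SDS-PAGE, transferred to nitrocellulose, probed with anti-PARP antibody, ECL detection.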

A549 [4] = test: Induction of apoptosis in human A549 cells assessed as cell viability at 0.25 uM after 24 hrs by fluorescence assay; format: functional, cell-based
Method in brief: (§2)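 A549 cells seeded at 3,600 cells/well in DMEM + 10% FBS, adhered overnight at 37 °C, then exposed to varying compound concentrations or DMSO for 24 h. Viability read first as fluorescence 3 h after CellTiter-Blue addition. Caspase-Glo 3/7 was then added to the same wells, developed 2 h at room temperature, and luminescence read; n=3.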

A549 [5] = test: Induction of apoptosis in human A549 cells assessed as caspase 3/7 activity at 0.25 uM after 24 hrs by luminescence assay; format: functional, cell-based; method in brief: as §2
BT-20 = test: Cytotoxicity against human BT20 cells after 96 hrs by trypan blue exclusion assay; format: functional, cell-based; conditions: BT-20, 96 h
Method in brief: (§3)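 Cells grown in DMEM or RPMI with 10% FBS and penicillin-streptomycin, seeded at 1.0 × 10⁵ cells/mL/well in 6-well dishes. Compound added at a range of concentrations 24 h after seeding. Viable cells counted by trypan blue exclusion from duplicate wells after 96 h of exposure; dose-response end point.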

T47D = test: Cytotoxicity against human T47D cells after 96 hrs by trypan blue exclusion assay; format: functional, cell-based
Method in brief: (§4)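 Cells grown in DMEM or RPMI with 10% FBS and 1 unit/mL penicillin-streptomycin, seeded at 1.0 × 10⁵ cells/mL/well in 6-well dishes; compound added 24 h later at various concentrations. After 96 h of treatment, viable cells counted by trypan blue exclusion in duplicate wells; dose-response end point.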

MCF7 = test: Cytotoxicity against human MCF7 cells after 96 hrs by trypan blue exclusion assay; format: functional, cell-based; conditions: MCF7, 96 h; method in brief: as §3
SK-BR-3 = test: Cytotoxicity against human SKBR3 cells after 96 hrs by trypan blue exclusion assay; format: functional, cell-based; conditions: SK-BR-3, 96 h; method in brief: as §4
BT-474 = test: Cytotoxicity against human BT474 cells after 96 hrs by trypan blue exclusion assay; format: functional, cell-based; conditions: BT-474, 96 h; method in brief: as §3
DU-145 [6] = test: Cytotoxicity against human DU145 cells after 96 hrs by trypan blue exclusion assay; format: functional, cell-based; conditions: Homo sapiens, DU-145, 96 h; method in brief: as §3
PC-3 = test: Cytotoxicity against human PC3 cells after 96 hrs by trypan blue exclusion assay; format: functional, cell-based; conditions: PC-3, 96 h; method in brief: as §3
OVCAR-3 = test: Cytotoxicity against human OVCAR3 cells after 96 hrs by trypan blue exclusion assay; format: functional, cell-based; conditions: OVCAR-3, 96 h; method in brief: as §3
MIA PaCa-2 = test: Cytotoxicity against human MIAPaCa2 cells after 96 hrs by trypan blue exclusion assay; format: functional, cell-based; conditions: MIA PaCa-2, 96 h; method in brief: as §3
[7] = Cytotoxicity against human U87 cells after 96 hrs by trypan blue exclusion assay; format: functional, cell-based, U-87MG ATCC; conditions: U-87 MG; method in brief: as §4
NCI-H157 = test: Cytotoxicity against human NCI-H157 cells after 96 hrs by trypan blue exclusion assay; format: functional, cell-based; conditions: NCI-H157, 96 h; method in brief: as §3
A549 [8] = test: Cytotoxicity against human A549 cells after 96 hrs by trypan blue exclusion assay; format: functional, cell-based; conditions: A549, 96 h; method in brief: as §3
NCI-H1975 = test: Cytotoxicity against human NCI-H1975 cells after 96 hrs by trypan blue exclusion assay; format: functional, cell-based; conditions: NCI-H1975, 96 h; method in brief: as §3
NCI-H187 = test: Cytotoxicity against human NCI-H187 cells after 96 hrs by trypan blue exclusion assay; format: functional, cell-based; conditions: NCI-H187, 96 h; method in brief: as §3
NCI-H417 = test: Cytotoxicity against human NCI-N417 cells after 96 hrs by trypan blue exclusion assay; format: functional, cell-based; conditions: NCI-H417, 96 h; method in brief: as §3
AGS = test: Cytotoxicity against human AGS cells after 96 hrs by trypan blue exclusion assay; format: functional, cell-based; method in brief: as §3
[9] = Cytotoxicity against human RF1 cells after 96 hrs by trypan blue exclusion assay; format: functional, cell-based; conditions: RF1, 96 h; method in brief: as §4
[10] = Cytotoxicity against human RF48 cells after 96 hrs by trypan blue exclusion assay; format: functional, cell-based; conditions: RF48, 96 h; method in brief: as §4
COLO 205 = test: Cytotoxicity against human COLO205 cells after 96 hrs by trypan blue exclusion assay; format: functional, cell-based; conditions: COLO 205, 96 h; method in brief: as §3
DLD-1 = test: Cytotoxicity against human DLD1 cells after 96 hrs by trypan blue exclusion assay; format: functional, cell-based; conditions: DLD-1, 96 h; method in brief: as §3
HCT-116 = test: Cytotoxicity against human HCT116 cells after 96 hrs by trypan blue exclusion assay; format: functional, cell-based; conditions: HCT-116, 96 h; method in brief: as §3
HCT-15 = test: Cytotoxicity against human HCT15 cells after 96 hrs by trypan blue exclusion assay; format: functional, cell-based; conditions: HCT-15, 96 h; method in brief: as §3
[11] = Cytotoxicity against human COLO320 cells after 96 hrs by trypan blue exclusion assay; format: functional, cell-based; conditions: COLO 320, 96 h; method in brief: as §3
SW480 = test: Cytotoxicity against human SW480 cells after 96 hrs by trypan blue exclusion assay; format: functional, cell-based; conditions: SW480, 96 h; method in brief: as §4
K562 = test: Cytotoxicity against human K562 cells after 96 hrs by trypan blue exclusion assay; format: functional, cell-based; conditions: Homo sapiens, K562, 96 h; method in brief: as §3
MOLT-4 = test: Cytotoxicity against human MOLT4 cells after 96 hrs by trypan blue exclusion assay; format: functional, cell-based; conditions: MOLT-4, 96 h; method in brief: as §3
[12] = Cytotoxicity against human Z138C cells after 96 hrs by trypan blue exclusion assay; format: functional, cell-based; method in brief: as §4
[13] = Cytotoxicity against human GRANTA-519 cells after 96 hrs by trypan blue exclusion assay; format: functional, cell-based; conditions: Granta-519, 96 h; method in brief: as §3
LP-1 = test: Cytotoxicity against human LP-1 cells after 96 hrs by trypan blue exclusion assay; format: functional, cell-based; conditions: LP-1, 96 h; method in brief: as §3
U-266 = test: Cytotoxicity against human U266 cells after 96 hrs by trypan blue exclusion assay; format: functional, cell-based; conditions: U-266, 96 h; method in brief: as §4
OPM-2 = test: Cytotoxicity against human OPM2 cells after 96 hrs by trypan blue exclusion assay; format: functional, cell-based; conditions: OPM-2, 96 h; method in brief: as §3
[14] = Cytotoxicity against human […] cells after 96 hrs by trypan blue exclusion assay; format: functional, cell-based; method in brief: as §4
Daudi = test: Cytotoxicity against human Daudi cells after 96 hrs by trypan blue exclusion assay; format: functional, cell-based; method in brief: as §3
Raji = test: Cytotoxicity against human Raji cells after 96 hrs by trypan blue exclusion assay; format: functional, cell-based; method in brief: as §4
[15] = Cytotoxicity against human NAMALWA cells after 96 hrs by trypan blue exclusion assay; format: functional, cell-based; conditions: NAMALVA; method in brief: as §3
[16] = Cytotoxicity against human MES-SA cells assessed as cell viability after 96 hrs by trypan blue exclusion; format: functional, cell-based; method in brief: as §3
[17] = Cytotoxicity against multidrug-resistant human MES-SA/Dx5 cells assessed as cell viability after 96 hrs by trypan blue exclusion; format: functional, cell-based; conditions: MES-SA/Dx5, 96 h; method in brief: as §4
CCRF-CEM = test: Cytotoxicity against human CEM cells assessed as cell viability after 96 hrs by trypan blue exclusion; format: functional, cell-based; method in brief: as §3
CEM/C2 = test: Cytotoxicity against multidrug-resistant human CEM/C2 cells assessed as cell viability after 96 hrs by trypan blue exclusion; format: functional, cell-based; conditions: CEM/C2, 96 h; method in brief: as §4
2008 = test: Cytotoxicity against human 2008 cells assessed as cell viability after 96 hrs by trypan blue exclusion; format: functional, cell-based; conditions: Homo sapiens, 2008, 96 h; method in brief: as §3
[18] = Cytotoxicity against multidrug-resistant human 2008/17/4 cells assessed as cell viability after 96 hrs by trypan blue exclusion; format: functional, cell-based; method in brief: as §4

COc1cc(OC)c(/C=C/S(=O)(=O)Cc2ccc(OC)c(NCC(=O)O)c2)c(OC)c1
Activity (DU-145 [1]): Dose-dependent effect | Activity (DU-145 [2]): Active | Activity (DU-145 [3]): Active | Activity (A549 [4]): Active | Activity (A549 [5]): Active

COc1cc(OC)c(/C=C/S(=O)(=O)Cc2ccc(OC)c(N)c2)c(OC)c1
IC50 (BT-20): 30 nM | IC50 (T47D): 3 nM | IC50 (MCF7): 1 nM | IC50 (SK-BR-3): 3 nM | IC50 (BT-474): 2 nM | IC50 (DU-145 [6]): 4 nM | IC50 (PC-3): 6 nM | IC50 (OVCAR-3): 3 nM | IC50 (MIA PaCa-2): 3 nM | IC50 [7]: 3 nM | IC50 (NCI-H157): 4 nM | IC50 (A549 [8]): 3 nM | IC50 (NCI-H1975): 3 nM | IC50 (NCI-H187): 4 nM | IC50 (NCI-H417): 3 nM | IC50 (AGS): 3 nM | IC50 [9]: 2 nM | IC50 [10]: 1 nM | IC50 (COLO 205): 5 nM | IC50 (DLD-1): 5 nM | IC50 (HCT-116): 3 nM | IC50 (HCT-15): 3 nM | IC50 [11]: 3 nM | IC50 (SW480): 5 nM | IC50 (K562): 2.5 nM | IC50 (MOLT-4): 4 nM | IC50 [12]: 3 nM | IC50 [13]: 3 nM | IC50 (LP-1): 3 nM | IC50 (U-266): 3 nM | IC50 (OPM-2): 3 nM | IC50 [14]: 3 nM | IC50 (Daudi): 3 nM | IC50 (Raji): 2 nM | IC50 [15]: 5 nM | IC50 [16]: 4 nM | IC50 [17]: 4 nM | IC50 (CCRF-CEM): 10 nM | IC50 (CEM/C2): 10 nM | IC50 2008: 3 nM | IC50 [18]: 3 nM
